High-throughput results (PubChem)
Dynein cargo inh = blocks dynein driven cargo transport along microtubules; z-score, hits read low; hit rate 0.47% among 220,000; 3617.4 mouse cells, GR-EGFP nuclear translocation imaging; test concentration mostly 20 µM; stimulated with dexamethasone, 1 µM; active compounds read low;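 active means plate z-score of nuclear minus cytoplasmic receptor signal below a set negative limit, without overly bright fluorescence or cell loss, cut at about -3.5 in these data, passing the limit was not always enough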;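 further: z-score of nuclear minus cytoplasmic ring GR-EGFP intensity difference per well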
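Medium: Induction medium lacking tetracycline, stripped serum | Probe or stimulus: 1.0 µM final dexamethasone stimulus | Schedule: 48 h induction, then 1 h compound, then 30 min agonist, 37 °C | Signal: Automated 10x imaging of fixed Hoechst-stained cells | Evaluation: Per-cell GR-EGFP intensity, nucleus versus surrounding cytoplasmic ring, well-averaged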
CHOP inh = blocks CHOP induction under ER stress; hit rate 3.8% among 220,000; CHO-K1 CHOP-promoter luciferase, tunicamycin-induced, 15-18 h; inhibition, % at 10 µM;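 active means compounds that reduced the stress-induced luciferase reporter signal by more than about 70% of percent inhibition, limit read from the data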
UPR CHOP act = apoptotic UPR (CHOP) activation; hit rate 0.34% among 330,000; activation, % at 10 µM; CHO-CHOP luciferase reporter, luminescence; percent of tunicamycin response over DMSO baseline;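 active means at 10 µM dose, activation of 40% or more, normalized to positive control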
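System: CHO CHOP reporter cells. Amount: 500 cells per well. Buffer or medium: F12 medium, 10% FBS. Compound dosing: one dose, 10 µM in 0.5% DMSO. Incubation: 6 h compound exposure at 37 °C after overnight seeding. Technique: Steady-Glo luciferase luminescence. Benchmarks: tunicamycin and DMSO controls.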
L major viab = inhibitors of Leishmania major promastigote growth. Leishmania major promastigotes, resazurin fluorescence viability. inhibition, % at 10 µM. hit rate 9% among 200,000. AID 1063; in the data active means inhibition above about 50%;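 further: promastigotes grown with compound for 44 hours at 28 °C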
T cruzi repl = T. cruzi replication inhibition; T. cruzi beta-gal in NIH3T3, luminescence, 90 h; inhibition, % (test concentration not listed); hit rate 1.4% among 300,000; AID 1885;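 active means mean inhibition across valid replicates above about 55%, limit read from the data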;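 further: signal also drops with host cell toxicity which is not excluded here; higher percent means less beta-gal luminescence so fewer parasites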
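System: Mouse NIH/3T3 fibroblasts infected with β-gal-expressing T. cruzi Tulahuen C4 | Quantity: NIH/3T3 cells, 5,000 per well | Reagent: 5000 reporter trypomastigotes per well | Dosing: Compound pinned at 50 nL/well, DMSO | Schedule: 3 h host attachment, then at least 90 h co-culture | Detection: GalScreen luminescence, 60 min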
UPR XBP1 act = activators of adaptive arm of unfolded protein response (XBP1); CHO-XBP1 luciferase reporter, IRE1-XBP1 UPR activation, luminescence; percent of tunicamycin response, DMSO as zero; hit rate 0.33% among 330,000; activation, % at 20 µM;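 active means versus positive control, 20 µM dose yields 30% or more activation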
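Assay system: IRE1-XBP1 luciferase reporter CHO line. Input: 1000 cells/well. Buffer or medium: F12 with 10% serum. Doses: 20 µM, 1% DMSO. Times: overnight seeding at 37 °C, 6 h compound treatment at 37 °C. Technique: Steady-Glo luciferase glow luminescence, 10 min after reagent addition.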
Large screens that a line does not name were inactive. This excerpt belongs to a sample that is enriched for hits.

CCOC(=O)N1CCN(C(=O)c2oc3ccc(S(=O)(=O)N4CCCCCC4)cc3c2C)CC1	T cruzi repl 65
Cc1ccc([C@H]2C(C(=O)O)=CC[C@@H](c3ccc(C)cc3)N2S(=O)(=O)c2ccccc2C)cc1	none (no result: Dynein cargo inh, CHOP inh, L major viab, T cruzi repl)
Cc1nn(Cc2ccc(F)cc2)c2sc(C(=O)Nc3nccs3)cc12	CHOP inh 93
CCN(Cc1ccccc1)S(=O)(=O)c1ccc(C(=O)N(CCCN(C)C)c2nc3cc4c(cc3s2)OCO4)cc1	none (no result: Dynein cargo inh, CHOP inh, L major viab)
O=C(c1ccco1)N1CCN(CCOCCOc2cccc3ccccc23)CC1	L major viab 89.8
O=C(NCCCN1CCCC1=O)c1cccc(NS(=O)(=O)c2ccc(Br)cc2)c1	none (no result: Dynein cargo inh, CHOP inh, L major viab)
O=c1cccccc1NCc1ccccc1	none
O=C(CCC1CCCC1)NCCCN1CCOCC1	L major viab 67
CN(C)CCCN(C(=O)c1ccc(S(=O)(=O)N2CCc3ccccc32)cc1)c1nc2ccc(Cl)cc2s1	none (no result: Dynein cargo inh, CHOP inh, L major viab)
COc1ccc(-c2noc(COC(=O)c3ccco3)n2)cc1OC	none (no result: Dynein cargo inh, CHOP inh, L major viab, T cruzi repl)
COc1ccc(CN(C(=O)c2nsc(Cl)c2Cl)C(C(=O)NC2CCCC2)c2ccc(C)cc2)cc1 (configuration not stated)	L major viab 71
Cc1ccc(NC(=O)Cn2c(O)c(N=NC(=O)c3ccncc3)c3ccccc32)cc1	none
CNC(=S)N/N=C/c1cccc(OCc2ccccc2F)c1	none
Cc1ccc(NC(=O)CCNS(=O)(=O)c2ccc(Br)s2)cc1	none (no result: Dynein cargo inh, CHOP inh, L major viab)
CSc1nc2n(n1)C(c1cccs1)C1=C(CCCC1=O)N2 (configuration not stated)	none
CCOC(=O)c1cc(-c2ccc(OC)cc2)nc2c1c(C)nn2CCC#N	none
NNC(=S)Nc1c(F)cc(F)cc1Br	none (no result: L major viab)
COc1ccc(CN2CN(S(=O)(=O)c3ccccc3)c3nc4ccccc4nc32)cc1	none (no result: L major viab)
c1ccc(-c2nc(N3CCNCC3)nc3ccccc23)cc1	L major viab 100
O=C(O)/C=C/c1cnc2ccccc2n1	none
CN(CC/C=C1/c2ccccc2CSc2ccccc21)CCCO	L major viab 56
O=C(Nc1ccc(S(=O)(=O)NCc2ccccc2)cc1)C1CCCCC1	none (no result: Dynein cargo inh, CHOP inh, L major viab)
O=C(O)Cc1cn(Cc2ccc(F)cc2)c2ccccc12	UPR CHOP act 47
COc1ccc(Cl)cc1N(C)C(=O)CCc1nc(-c2ccc(C)cc2)no1	none
CCCOc1ccccc1Cn1c(=O)oc2ccc(C)cc21	CHOP inh 81
COc1ccc(NC(=O)Nc2ccc(F)cc2F)c(C)c1	none
O=C(NCCc1ccccn1)c1cncc(Br)c1	none (no result: Dynein cargo inh, CHOP inh, L major viab)
COc1cccc(OCCCCN2CCCCC2)c1	L major viab 97
O=C(CN1CCCc2ccccc21)N/N=C/c1c(O)ccc2ccccc12	L major viab 99
COc1cc(OC)cc(C(=O)NCC(=O)OC2CCCCC2=O)c1 (configuration not stated)	none (no result: Dynein cargo inh, CHOP inh, L major viab, T cruzi repl)
C=CCOc1ccc(/C=N\NC(N)=S)cc1	T cruzi repl 64
CC(C)CN(/C=N/c1sc2c(c1C#N)CCCCC2)CC(C)C	CHOP inh 73.5
Cc1ccc(N2C(S)=C(C#N)C(=O)NC2c2cccs2)cc1 (configuration not stated)	L major viab 61.3
CC(C)(C)[C@@H]1C=C(C(=O)NCc2ccccc2)O[C@H](OCc2ccc(CO)cc2)C1	L major viab 96.6
COc1ccccc1-c1coc2cc(OCC(=O)OCc3ccccc3)ccc2c1=O	none
CCCN1CCN(C(=S)Nc2ccc(SC(F)F)cc2)CC1	L major viab 90
CCCCC[n+]1cccc2c3ccccc3ccc21	L major viab 100.3, T cruzi repl 73.2
Cc1cc(C)c2cc(CN(Cc3ccc4c(c3)OCO4)Cc3nnnn3Cc3ccco3)c(=O)[nH]c2c1	CHOP inh 71.4
CCNC(=S)N/N=C/c1cccs1	L major viab 100
CN1CCC(N(C)CC(=O)Nc2cccc(Oc3ccccc3)c2)CC1	L major viab 96, T cruzi repl 62
C=CCN1C(=O)CSc2ccc(C(=O)NCCC3=CCCCC3)cc21	L major viab 76
CC(=O)NCCNC(=O)c1ccc(Cn2c(=O)[nH]c3ccsc3c2=O)cc1	none (no result: Dynein cargo inh, CHOP inh, L major viab)
CC(=O)O[C@H]1[C@H](C)OC=C[C@@H]1OC(C)=O	none (no result: Dynein cargo inh, CHOP inh, L major viab)
CCCCN(C(=O)c1ccccc1OCc1ccc(F)cc1)c1c(N)n(CC(C)C)c(=O)[nH]c1=O	none (no result: Dynein cargo inh, CHOP inh, L major viab)
CCN(CC)CCCCNc1ncc2cc(-c3cc(OC)cc(OC)c3)c(NC(=O)NC(C)(C)C)nc2n1	none (no result: Dynein cargo inh, CHOP inh, L major viab)
CC1(C)Cc2cccc(OCC(=O)Nc3cc(S(C)(=O)=O)ccc3Cl)c2O1	none (no result: Dynein cargo inh, CHOP inh, L major viab, T cruzi repl)
COc1ccc(-c2nsc(C(=O)N(c3ccc(F)cc3)C(C(=O)NC3CCCC3)c3ccc(OC)cc3)c2N)cc1 (configuration not stated)	L major viab 90
CCOc1ccccc1CN1C(=O)c2ccccc2C1C(=O)NC(C)CC (configuration not stated)	L major viab 84
CCOC(=O)C1=C(C)NC(SCC(N)=O)=C(C#N)C1c1cccs1 (configuration not stated)	none
O=C(NCC(c1cccnc1)N1CCOCC1)c1cccc(Cl)c1 (configuration not stated)	none
CCN(C(=O)COC(=O)c1ccc2ccccc2n1)c1c(N)n(Cc2ccccc2)c(=O)[nH]c1=O	none (no result: Dynein cargo inh, CHOP inh, L major viab, T cruzi repl)
Cc1cc(=O)oc2cc(Oc3ccc([N+](=O)[O-])cc3[N+](=O)[O-])ccc12	L major viab 86
Cc1nc(NC(=O)CCc2ccccc2)sc1C	none (no result: Dynein cargo inh, CHOP inh, L major viab)
O=C1OCC(CO)(CO)N=C1NNc1cc(Cl)ccc1Cl	L major viab 97
O=C1CCCC2=C1C(c1ccccn1)Nc1ccc(C(=O)c3ccccc3)cc1N2 (configuration not stated)	L major viab 67
CCOC(=O)c1c(CSC(=N)N)n(C)c2cc(Br)c(OC(C)=O)cc12	none (no result: L major viab)
N#CC1=C2N=C(N)c3ccccc3N2C2=C(C(=O)CCC2)C1c1cccc(Cl)c1 (configuration not stated)	L major viab 81
O=C(Nc1cc(C(F)(F)F)ccc1N1CCOCC1)c1n[nH]c(=O)c2ccccc12	CHOP inh 78.3
Cc1cccc(C(=O)OC2CCOC2=O)c1C (configuration not stated)	none (no result: Dynein cargo inh, CHOP inh, L major viab)
